The text below walks through data of ChEMBL document CHEMBL3608210, “LC-MS- and (1)H NMR Spectroscopy-Guided Identification of Antifungal Diterpenoids from Sagittaria latifolia” (J Nat Prod, 2015).

One assay deals with LLC-PK1. Briefly: Cytotoxicity against pig LLC-PK1 cells assessed as reduction in cell viability incubated for 48 hrs by neutral red based assay. As to conditions: Sus scrofa, LLC-PK1, 48 h. In outline: (§1)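 Vero (African green monkey kidney […]) and LLC-PK1 (pig kidney epithelial) cells were obtained from ATCC. Cytotoxicity was read by neutral red uptake, with doxorubicin as the positive control. IC50 was taken as the concentration giving 50% growth inhibition of the mammalian cells.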

For a further assay, the system named is Vero. Briefly: Cytotoxicity against african green monkey Vero cells assessed as reduction in cell viability incubated for 48 hrs by neutral red based assay. As to conditions: Chlorocebus sabaeus. The gist of the method:
as §1

Assay [1] concerns Cryptococcus neoformans. As to the kind of experiment: Antifungal activity against Cryptococcus neoformans ATCC 90113 assessed as inhibition of microbial growth at 20 ug/ml incubated for 72 hrs at 30 degC by modified CLSI protocol based method. Type of assay: functional, organism-based. In outline:
(§2)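 Strains were obtained from ATCC, and amphotericin B served as the positive control. IC50 was the concentration giving 50% growth inhibition of fungal cells. MIC was the lowest concentration allowing no detectable growth. The highest concentration tested was 20 μg/mL.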

Assay [2] relates to Cryptococcus neoformans. Briefly: Antifungal activity against Cryptococcus neoformans ATCC 90113 assessed as inhibition of microbial growth incubated for 72 hrs at 30 degC by modified CLSI protocol based method. Format: functional, organism-based. To be noted: ATCC 90113, 72 h. The gist of the method:
as §2

Assay [3] has as its system Cryptococcus bacillisporus. As to the kind of experiment: Antifungal activity against Cryptococcus gattii ATCC 32609 assessed as inhibition of microbial growth incubated for 72 hrs at 30 degC by modified CLSI protocol based method. To be noted: ATCC 32609, 72 h. Format: functional, organism-based. The gist of the method: as §2

≈ marks a conversion by molar mass, not a printed value. Calls of active or inactive are those of the source.

A word on the IC50: it is the concentration that gives 50% inhibition. As to `COc1cccc2c1C(=O)c1c(O)c3c(c(O)c1C2=O)C[C@@](O)(C(=O)CO)C[C@@H]3O[C@H]1C[C@H](N)[C@H](O)[C@H](C)O1` [DOXORUBICIN], the results for the IC50 in the assay with LLC-PK1 and in the assay with Vero were 0.4 µg/mL (≈ 0.736 µM) and 5.4 µg/mL (≈ 9.94 µM), respectively.
On to `C=C[C@@]1(C)CC[C@H]2C(=CC[C@H]3[C@@](C)(CO[C@@H]4O[C@@H](COC(C)=O)[C@H](O)[C@H]4O)CCC[C@]23C)C1`, for which, in the assay with Cryptococcus neoformans [1], the “growth inhibition (GI)” value was “inactive”.
A word on the MIC: it is the smallest concentration in the dilution series that meets the test's criterion for growth inhibition. As to `C=C[C@@]1(C)CC[C@H]2C(=CC[C@H]3[C@@](C)(CO)CCC[C@]23C)C1`, the IC50 came to 42.5 µg/mL (≈ 147 µM) with LLC-PK1, 9.2 µg/mL in the assay on Cryptococcus neoformans [2], 6.8 µg/mL in assay [3] and 37.5 µg/mL (≈ 130 µM) with Vero. For the same molecule, the MIC with Cryptococcus neoformans [2] was greater than 20 µg/mL; in assay [3] it was 20 µg/mL.
With `C[C@@H]1[C@H](O)[C@@H](C)/C=C/C=C/C=C/C=C/C=C/C=C/C=C/[C@H](O[C@@H]2O[C@H](C)[C@@H](O)[C@H](N)[C@@H]2O)C[C@@H]2O[C@](O)(C[C@@H](O)C[C@@H](O)[C@H](O)CC[C@@H](O)C[C@@H](O)CC(=O)O[C@H]1C)C[C@H](O)[C@H]2C(=O)O` [AMPHOTERICIN B], the MIC turned out to be 0.7 µg/mL with Cryptococcus neoformans [2] and 0.3 µg/mL in assay [3]. Besides, in assay [3], the IC50 came out at 0.1 µg/mL.
Turning to `C=C[C@@]1(C)CC[C@H]2C(=CC[C@H]3[C@@](C)(CO[C@@H]4O[C@@H](CO)[C@H](O)[C@H]4O)CCC[C@]23C)C1`, the IC50 turned out to be 21.5 µg/mL (≈ 51.1 µM) with LLC-PK1, 3.7 µg/mL in the assay on Cryptococcus neoformans [2], 1.8 µg/mL in assay [3] and 30 µg/mL (≈ 71.3 µM) in the assay with Vero. The MIC in the assay on Cryptococcus neoformans [2] is greater than 20 µg/mL; in assay [3], 20 µg/mL.
